Calls of active or inactive are those of the source. No cut-off for these calls is given here.
Key:
[1] = target: Sigma non-opioid intracellular receptor 1 (Rattus norvegicus) (UniProt Q9R0C9); test: Selectivity ratio of Ki for binding affinity to rat liver homogenate S1R incubated for 2 hrs in absence of phenytoin to Ki for binding affinity to rat liver homogenate S1R incubated for 2 hrs in presence of phenytoin; type: tissue-based
[2] = Cytotoxicity against HCE cells assessed as reduction in cell viability at 100 uM […] by MTT assay; type: toxicity, cell-based; conditions: human
Mus musculus [3] = test: Anti-allodynic activity against capsaicin-induced d sc dosed wild type CD1 mouse allodynia model assessed as reversal of capsaicin induced hypersensitivity by measuring latency value preincubated for 30 mins followed by capsaicin addition (reference value: 13.51 +/- 1.93 sec); type: functional; conditions: dose 10-40 mg/kg
Mus musculus [4] = test: Anti-allodynic activity against capsaicin-induced wild type CD1 mouse allodynia model assessed as reversal of capsaicin induced hypersensitivity by measuring latency value at 20 mg/kg, sc preincubated for 5 with […] followed by compound addition for 30 mins prior to capsaicin stimulation; type: functional, organism-based
[5] = Cytotoxicity against HCE cells assessed as reduction in cell viability at above 20 uM incubated for 1 hr by MTT assay; type: toxicity, cell-based; conditions: human
In short: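 HCE cells in MEM with 10% FBS, grown to 80–90% confluence. Exposed to compounds in free medium for 20 h. MTT (5 mg/mL in PBS, 1:5 of medium volume) then added for 1 h; formazan dissolved in DMSO and read at 540 nm. Viability expressed as % of untreated cells; three independent experiments.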

[6] = Cytotoxicity against HCE cells at 50 to 100 uM […] by LDH assay; type: toxicity, cell-based; conditions: human, 1.25 h, dose 50-100 µM
Mus musculus [7] = test: Anti-allodynic activity against capsaicin-induced wild type CD1 mouse allodynia model assessed as reversal of capsaicin induced hypersensitivity by measuring latency value at 40 mg/kg, sc preincubated for 5 with […] followed by compound addition for 30 mins prior to capsaicin stimulation; type: functional, organism-based
In short: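 Female CD1 mice, 25–30 g, acclimated at least 1 week. Mechanical allodynia induced by intraplantar capsaicin; read-out is response latency to mechanical stimulation of the paw. Compound given s.c.; the S1R agonist PRE-084 (32 mg/kg, s.c.) was co-administered to test reversal. Values are mean ± SEM from 6–9 animals per group.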

Mus musculus [8] = test: Anti-allodynic activity against capsaicin-induced wild type CD1 mouse allodynia model assessed as reversal of capsaicin induced hypersensitivity by measuring latency value at 10 mg/kg, sc preincubated for 5 with […] followed by compound addition for 30 mins prior to capsaicin stimulation; type: functional, organism-based
Mus musculus [9] = test: Anti-allodynic activity against capsaicin-induced wild type CD1 mouse allodynia model assessed as reversal of capsaicin induced hypersensitivity by measuring latency value at 5 mg/kg, sc preincubated for 30 mins followed by capsaicin addition (reference value: 13.51 +/- 1.93 sec); type: functional, organism-based
[10] = target: Cannabinoid receptor 2 (Homo sapiens) (UniProt P34972); test: Inhibition of CB2 (unknown origin) at 1 uM relative to control
In short: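 Membranes from CHO-K1 cells expressing human CB2, 30 µg per sample, in modified HEPES pH 7.0. […] Nonspecific binding with 10 µM R(+)-WIN-55,212-2. Compound tested at 1 µM; bound radioligand counted after filtration.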

Mus musculus [11] = test: Anti-allodynic activity against capsaicin-induced wild type CD1 mouse allodynia model assessed as reversal of capsaicin induced hypersensitivity by measuring latency value at 1.25 mg/kg, sc preincubated for 5 with […] followed by compound addition for 30 mins prior to capsaicin stimulation; type: functional, organism-based
[12] = target: Mu-type opioid receptor (Homo sapiens) (UniProt P35372); test: Inhibition of MOR (unknown origin) at 1 uM relative to control
[13] = target: Kappa-type opioid receptor (Homo sapiens) (UniProt P41145); test: Inhibition of KOR (unknown origin) at 1 uM relative to control
In short: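 Nonspecific binding defined with 10 µM naloxone. Filtration through PEI-presoaked filters, then scintillation counting.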

[14] = target: Delta-type opioid receptor (Homo sapiens) (UniProt P41143); test: Inhibition of DOR (unknown origin) at 1 uM relative to control
Mus musculus [15] = test: Anti-allodynic activity against capsaicin-induced wild type CD1 mouse allodynia model assessed as reversal of capsaicin induced hypersensitivity by measuring latency value at 0.6 to 1.25 mg/kg, sc preincubated for 30 mins followed by capsaicin addition (reference value: 13.51 +/- 1.93 sec); type: functional, organism-based; conditions: dose 0.6-1.25 mg/kg
[16] = Toxicity in wild type CD1 mouse assessed as effect on motor coordination at 1.25 mg/kg, sc measured upto 240 mins by rotarod test; type: organism-based; conditions: in vivo, time < 240 hrs
In short: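 Female CD1 mice on rotarod; latency to fall recorded immediately before and at several times over 4 h after s.c. dosing. Vehicle was 5% DMSO in saline; pregabalin 60 mg/kg s.c. served as the motor-deficit control. Mean ± SEM from 6–7 animals, analysed by 2-way repeated-measures ANOVA with Student–Newman–Keuls test.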

[17] = target: Cannabinoid receptor 1 (Homo sapiens) (UniProt P21554); test: Inhibition of CB1 (unknown origin) at 1 uM relative to control
In short: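 Membranes from rat Chem-1 cells expressing human recombinant CB1, 5 µg per sample, in modified HEPES pH 7.4. […] Nonspecific binding with 10 µM CP 55,940. Compound tested at 1 µM; filtration and counting of specifically bound radioligand.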

[18] = target: Sigma intracellular receptor 2 (Homo sapiens, UniProt Q5BJF2); test: Binding affinity to S2R (unknown origin)
[19] = target: Sigma non-opioid intracellular receptor 1 (Homo sapiens, UniProt Q99720); test: Binding affinity to S1R (unknown origin)
In short: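 Rat liver homogenates from male Sprague Dawley rats in 50 mM Tris pH 8. […] Incubated 120 min at 37 °C, then filtration and scintillation counting. Ki is the mean ± SD of at least two experiments in duplicate.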

[20] = Toxicity in wild type CD1 mouse assessed as effect on motor coordination at 60 mg/kg, sc measured upto 240 mins by rotarod test; type: organism-based; conditions: in vivo, 4 h
In short: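 Female CD1 mice, 25–30 g. Latency to fall from the rotarod was recorded immediately before and several times after s.c. dosing, over 4 h; vehicle was DMSO 5% in saline. Mean ± SEM from 6–7 animals; 2-way repeated measures ANOVA followed by Student–Newman–Keuls test against time 0.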

[21] = target: Sigma non-opioid intracellular receptor 1 (Rattus norvegicus, UniProt Q9R0C9); test: Displacement of [3H]-(+)-pentazocine from rat liver homogenate S1R incubated for 120 mins by liquid scintillation counting method; type: tissue-based
Chain of Sigma non-opioid intracellular receptor 1 (Rattus norvegicus, UniProt Q9R0C9) (Q9R0C9 whole entry): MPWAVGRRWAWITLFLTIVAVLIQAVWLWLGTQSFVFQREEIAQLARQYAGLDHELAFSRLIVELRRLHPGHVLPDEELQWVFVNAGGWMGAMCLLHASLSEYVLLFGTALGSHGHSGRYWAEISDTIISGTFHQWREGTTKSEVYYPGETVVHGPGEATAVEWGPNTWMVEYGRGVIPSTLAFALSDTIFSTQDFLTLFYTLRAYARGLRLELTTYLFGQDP

Chain of Sigma non-opioid intracellular receptor 1 (Homo sapiens, UniProt Q99720) (Q99720 whole entry): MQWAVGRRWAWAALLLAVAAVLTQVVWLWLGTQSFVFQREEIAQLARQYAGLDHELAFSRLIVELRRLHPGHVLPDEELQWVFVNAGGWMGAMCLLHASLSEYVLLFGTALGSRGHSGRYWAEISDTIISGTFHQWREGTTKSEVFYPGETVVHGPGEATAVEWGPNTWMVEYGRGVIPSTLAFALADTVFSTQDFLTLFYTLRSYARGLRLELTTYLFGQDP
Chain of Sigma intracellular receptor 2 (Q5BJF2 whole entry): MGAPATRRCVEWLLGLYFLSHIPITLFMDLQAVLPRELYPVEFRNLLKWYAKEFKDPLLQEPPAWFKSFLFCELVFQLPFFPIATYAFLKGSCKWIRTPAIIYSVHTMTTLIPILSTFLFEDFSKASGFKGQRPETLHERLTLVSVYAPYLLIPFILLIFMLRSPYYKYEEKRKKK
Chain of Sigma non-opioid intracellular receptor 1 (Rattus norvegicus) (Q9R0C9 whole entry): as the sequence (Q9R0C9 whole entry) above
Chain of Cannabinoid receptor 2 (Homo sapiens) (P34972 whole entry): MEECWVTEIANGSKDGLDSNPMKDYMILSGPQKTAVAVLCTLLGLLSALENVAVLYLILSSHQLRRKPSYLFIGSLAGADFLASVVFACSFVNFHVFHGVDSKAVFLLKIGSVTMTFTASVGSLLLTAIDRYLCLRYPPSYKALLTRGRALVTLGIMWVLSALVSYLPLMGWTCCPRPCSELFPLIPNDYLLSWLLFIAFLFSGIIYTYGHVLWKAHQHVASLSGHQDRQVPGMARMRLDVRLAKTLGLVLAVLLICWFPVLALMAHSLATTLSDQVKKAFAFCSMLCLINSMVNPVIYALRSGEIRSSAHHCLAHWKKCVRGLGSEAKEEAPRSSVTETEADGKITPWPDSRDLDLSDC
Chain of Mu-type opioid receptor (Homo sapiens) (P35372 whole entry): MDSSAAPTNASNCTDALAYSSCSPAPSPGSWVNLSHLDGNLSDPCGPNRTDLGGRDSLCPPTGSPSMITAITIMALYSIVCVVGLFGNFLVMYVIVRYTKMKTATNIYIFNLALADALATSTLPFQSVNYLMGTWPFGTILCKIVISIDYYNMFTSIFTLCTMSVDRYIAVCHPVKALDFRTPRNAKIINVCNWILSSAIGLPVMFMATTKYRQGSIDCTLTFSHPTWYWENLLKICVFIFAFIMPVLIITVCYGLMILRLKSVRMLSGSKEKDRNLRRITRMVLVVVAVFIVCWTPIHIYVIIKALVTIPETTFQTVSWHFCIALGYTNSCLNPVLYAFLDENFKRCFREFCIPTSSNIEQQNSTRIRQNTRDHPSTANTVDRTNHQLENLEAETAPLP
Chain of Kappa-type opioid receptor (Homo sapiens) (P41145 whole entry): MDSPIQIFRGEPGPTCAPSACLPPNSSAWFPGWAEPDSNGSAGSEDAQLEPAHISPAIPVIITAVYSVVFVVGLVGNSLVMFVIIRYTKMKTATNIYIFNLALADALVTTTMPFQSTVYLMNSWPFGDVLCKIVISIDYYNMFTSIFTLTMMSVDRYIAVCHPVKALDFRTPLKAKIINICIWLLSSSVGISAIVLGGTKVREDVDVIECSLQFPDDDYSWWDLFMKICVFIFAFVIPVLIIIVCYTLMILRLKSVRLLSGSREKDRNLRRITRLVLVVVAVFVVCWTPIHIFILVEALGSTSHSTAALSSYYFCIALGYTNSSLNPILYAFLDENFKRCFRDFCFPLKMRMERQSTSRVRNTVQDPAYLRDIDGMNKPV
Chain of Cannabinoid receptor 1 (Homo sapiens) (P21554 whole entry): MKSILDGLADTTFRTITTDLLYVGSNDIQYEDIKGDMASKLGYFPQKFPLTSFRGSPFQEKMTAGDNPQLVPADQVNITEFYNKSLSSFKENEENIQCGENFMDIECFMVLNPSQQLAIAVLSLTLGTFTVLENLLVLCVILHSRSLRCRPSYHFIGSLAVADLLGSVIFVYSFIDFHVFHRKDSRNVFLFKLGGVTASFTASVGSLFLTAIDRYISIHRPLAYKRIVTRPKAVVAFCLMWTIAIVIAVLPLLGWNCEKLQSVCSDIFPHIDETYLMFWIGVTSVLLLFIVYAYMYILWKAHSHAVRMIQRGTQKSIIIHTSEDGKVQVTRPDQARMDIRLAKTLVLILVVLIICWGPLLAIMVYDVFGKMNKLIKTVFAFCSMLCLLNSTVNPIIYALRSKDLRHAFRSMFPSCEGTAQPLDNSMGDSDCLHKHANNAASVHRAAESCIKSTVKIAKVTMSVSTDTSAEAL
Chain of Delta-type opioid receptor (Homo sapiens) (P41143 whole entry): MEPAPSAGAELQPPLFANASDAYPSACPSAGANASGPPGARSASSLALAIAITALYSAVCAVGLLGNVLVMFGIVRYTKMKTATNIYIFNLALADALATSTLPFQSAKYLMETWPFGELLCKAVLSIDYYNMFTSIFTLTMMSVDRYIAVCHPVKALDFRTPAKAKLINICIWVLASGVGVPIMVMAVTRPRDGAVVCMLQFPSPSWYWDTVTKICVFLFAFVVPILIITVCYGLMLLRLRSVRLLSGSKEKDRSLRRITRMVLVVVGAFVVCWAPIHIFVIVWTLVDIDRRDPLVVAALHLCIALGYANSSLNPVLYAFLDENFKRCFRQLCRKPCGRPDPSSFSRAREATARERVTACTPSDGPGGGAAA

## C=CCN1CC[C@@]2(C)C[C@@H]1Cc1ccc(O)cc12
[1]
  Ratio Ki: 5.8

## c1ccc(CCN2CCC3(CCN(CCc4ccccc4)C3)C2)cc1
[2]
  Activity: Toxic
Mus musculus [3]
  Activity: Dose-Dependent Effect
Mus musculus [4]
  Activity: inactive
[5]
  Activity: Toxic
[6]
  Activity: Toxic

## CN1CCN(CCc2ccc(Cl)c(Cl)c2)CC1
Mus musculus [7]
  Activity: inactive

## O=[N+]([O-])c1ccc(N2CCC3(CCN(CCc4ccccc4)C3)C2)cc1 (stereo not given)
[2]
  Activity: 50%
Mus musculus [8]
  Activity: inactive
Mus musculus [3]
  Activity: Dose-Dependent Effect
Mus musculus [3]; 0.5 h, at 10 to 40 mg/kg
  Activity: 100%
Mus musculus [9]
  Activity: Active

## c1ccc(CCN2CCC3(CCN(c4ccccc4)C3)C2)cc1 (stereo not given)
[2]
  Activity: Toxic
Mus musculus [3]
  Activity: Dose-Dependent Effect
Mus musculus [4]
  Activity: inactive
[5]
  Activity: Toxic
[6]
  Activity: Toxic

## N#Cc1ccc(N2CCC3(CCN(CCc4ccccc4)C3)C2)cc1 (stereo not given)
[10]
  inhibition: < 50%
Mus musculus [11]
  Activity: inactive
Mus musculus [3]
  Activity: Dose-Dependent Effect
Mus musculus [3]; 0.5 h, at 10 to 40 mg/kg
  Activity: 100%
[12]
  inhibition: < 50%
[13]
  inhibition: < 50%
[14]
  inhibition: < 50%
Mus musculus [15]
  Activity: Active
[6]
  Activity: Toxic
[16]
  Activity: Non-Toxic
[17]
  inhibition: < 50%

## Cl.O=C(OCCN1CCOCC1)C1(c2ccccc2)CCCCC1
[5]
  Activity: Toxic

## c1ccc(CN2CCC3(CCc4ccccc4S3)CC2)cc1
[18]
  Ki: 6.4 nM
[19]
  Ki: 9.2 nM

## CC(C)C[C@H](CN)CC(=O)O [PREGABALIN]
[20]
  Activity: Toxic

## COC1Cc2ccccc2C2(CCC(N(C)CC3CCCCC3)CC2)O1 (stereo not given)
[18]
  Ki: 12 nM
[19]
  Ki: 1.9 nM

## c1ccc2c(c1)Nc1ccccc1S2 [PHENOTHIAZINE]
[21]
  Ki: 4.3 nM

## c1ccc(CN2CCC3(CC2)OCC(c2ccccc2)CO3)cc1
[18]
  Ki: 813 nM
[19]
  Ki: 0.013 nM

## O=C(Cc1ccc(Cl)c(Cl)c1)N1CCC2(CCN(CCc3ccccc3)C2)C1 (stereo not given)
Mus musculus [3]
  Activity: Dose-Dependent Effect
Mus musculus [3]; 0.5 h, at 10 to 40 mg/kg
  Activity: 100%
Mus musculus [7]
  Activity: inactive
